# Screens (PubChem BioAssay)
# SIRT5 inh: SIRT5 desuccinylase inhibitors, primary screen, biochemical, fluorescence imaging, single point, set 5 | NAD-dependent protein deacylase sirtuin-5, mitochondrial (Homo sapiens), Q9NXA8 | inhibition, % at 15 µM | 1.1% of 330,000 active | Purified SirT5, succinyl-peptide AMC, trypsin-coupled fluorescence | AID 652115, 2013; in the data active = inhibition above about 15%; inconclusive = no clear call, values can overlap the other calls
# Target sequence (Q9NXA8 whole entry, looked up): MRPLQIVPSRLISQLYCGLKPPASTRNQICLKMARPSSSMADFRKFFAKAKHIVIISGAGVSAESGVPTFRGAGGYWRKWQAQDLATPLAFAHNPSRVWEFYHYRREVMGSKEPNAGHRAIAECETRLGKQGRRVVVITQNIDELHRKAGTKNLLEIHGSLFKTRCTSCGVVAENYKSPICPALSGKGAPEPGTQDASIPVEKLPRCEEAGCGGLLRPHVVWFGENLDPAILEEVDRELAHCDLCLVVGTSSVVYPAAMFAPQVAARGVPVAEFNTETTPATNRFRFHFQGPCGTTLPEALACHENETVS
# ERAP1 HTS inh: human ERAP1 aminopeptidase inhibitors, primary screen, biochemical, single point, plate reader | recombinant ERAP1, Leu-AMC fluorescence, 60 min | inhibition, % at 10.7 µM | 0.15% of 340,000 active | AID 652197, 2013;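 active = mean replicate inhibition of at least 30%, or all replicates individually reaching that 30% level; inactive = mean below 30% and not every replicate reaching it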;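 also: 0% = neutral control wells and 100% = L-leucinethiol positive control wells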
# PGC1a acetyl inh: inhibitors of PGC1a acetylation signal, primary screen, cell-based, U2OS, AlphaScreen, inhibitor mode; inhibition, % at 15.6 µM; AID 651687, 2012; 0.17% of 350,000 active; AlphaScreen anti-acetyl-lysine; with virally co-expressed GCN5 acetyltransferase;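 active = every replicate shows inhibition of at least 40%; inconclusive = mean inhibition at least 40% but some replicate below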;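 also: 0% = neutral control wells and 100% = positive control wells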
# FN deposition inh: inhibitors of fibronectin matrix deposition, primary screen, AH1F cells, Alexa488-fibronectin fluorescence, plate reader; AID 743247, 2014; inhibition, % at 12.6 µM; AH1F fibroblasts, overnight; 0.086% of 350,000 active;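 active = mean inhibition across replicates of 30% or more, regardless of how many single replicates reach that level; inconclusive = mean under 30% yet at least half of replicates reach 30%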;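 also: positive control wells lacked labelled fibronectin entirely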
#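 Material: AH1F fibroblasts assembling fluorescent fibronectin matrix; amount: 10000 AH1F cells/well; medium: DMEM, 2% serum; reagent: Alexa488-fibronectin, 24 nM final in well; dosing: single compound dose, delivered by pin transfer; incubation: 1 h adhesion, overnight exposure; detection: fluorescence after three HBSS washes, excitation 485 nm, emission 525 nm; measure: fibronectin deposition inhibition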
# FGF22 binding: binders of human FGF22 protein, primary screen, FGF22 synaptogenesis inhibitor project, biophysical, thermal shift, single point. Fibroblast growth factor 22 (Homo sapiens), Q9HCT0. AID 651658, 2012. 1.5% of 340,000 active. recombinant FGF22 thermal shift, SYPRO orange fluorescence; percent of sucrose octasulfate shift, DMSO zero. activity (Tm shift, normalised), % at 9.99 µM;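 active = mean Tm shift, scaled 0 neutral to 100 positive control, at about 1.3% or above, every replicate too, limit read from the data; inconclusive = no clear call, values can overlap the other calls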
# Target sequence (Q9HCT0 whole entry, looked up): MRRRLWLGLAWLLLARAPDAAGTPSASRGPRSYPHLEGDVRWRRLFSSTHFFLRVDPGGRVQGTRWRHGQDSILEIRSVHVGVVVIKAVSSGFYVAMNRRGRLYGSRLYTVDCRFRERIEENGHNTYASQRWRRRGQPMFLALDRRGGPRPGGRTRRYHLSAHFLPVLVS
# Numbers without * were called inactive; ? = inconclusive; nt = no result given. Shown are actives, neighbours in structure and some others; about 2.2% of the full set was active somewhere.
SMILES,SIRT5 inh,ERAP1 HTS inh,PGC1a acetyl inh,FN deposition inh,FGF22 binding
CO[C@@H]1CN(C)C(=O)c2ccc(NC(=O)c3cnccn3)cc2OC[C@@H](C)NC[C@H]1C,15.4*,-3.8,2.9,-16.4,0.0
O=C(C[C@@H]1CC[C@@H]2[C@H](COC[C@@H](O)CN2CC2CCOCC2)O1)NCC1CC1,-0.9,0.7,6.4,-3.0,-0.1
Cn1c(C(=O)N2CCc3ccccc3C2)cc2c(=O)n3ccccc3nc21,nt,nt,nt,-1.7,nt
COc1cc(CN2CCN(c3cccc(C)c3C)CC2)cc([N+](=O)[O-])c1O,-0.4,6.6,nt,-8.4,43.4*
CCC(=O)N1CC(=O)N2[C@H](CO)[C@H](c3ccc(C#CCC(C)C)cc3)[C@@H]2C1,15.7*,2.9,-2.3,4.3,-0.1
COc1ccc(S(=O)(=O)N(C)C[C@@H]2OCCCC[C@@H](C)Oc3ccc(NS(=O)(=O)c4c(C)noc4C)cc3C(=O)N([C@@H](C)CO)C[C@H]2C)cc1,9.3,-2.3,4.1,-7.7,-0.9
Cc1oc(-c2ccccc2)cc1C(=O)Nc1cccc(/C=C\C(=O)O)c1,-1.9,-29.1,nt,5.0,43.5*
CC(C)NC(=O)N1C[C@H]2[C@@H](c3ccccc31)[C@H](CO)N2C(=O)C1CCCC1,1.5,5.6,-13.8,nt,-0.1
CCOC(=O)c1c(NC(=O)CSc2ncccn2)sc2c1CC(C)(C)NC2(C)C,-1.6,1.3,-10.0,nt,-0.1
O=S(=O)(c1ccc(N=C2NN=C(c3cc(F)ccc3F)CS2)cc1)N1CCOCC1,27.3*,1.2,-5.6,-9.2,0.3
COc1ccc(Cl)cc1NC(=S)NNC(=O)c1cccnc1,3.0,6.3,3.1,-8.0,42.9*
Cc1cc(=O)oc2c(CN3CCCC3)c(O)c(Cl)cc12,-160.3,114.5*,3.7,3.7,0.0
COc1ccc(S(=O)(=O)Nc2cccc3c2O[C@H](CN(C)C(=O)Nc2ccc(C(F)(F)F)cc2)[C@H](C)CN([C@@H](C)CO)C3=O)cc1,8.8,-1.5,-1.7,nt,0.0
NC(=O)NC(CC(=O)NCCCc1ccccc1)c1ccccc1Cl (stereo not given),-5.7,0.5,-22.1,1.2,43.5*
C[C@H](NC(=O)C[C@H]1CC[C@H](NC(=O)c2cccnc2)[C@@H](CO)O1)c1ccccc1,-3.1,-1.3,0.3,7.1,-0.1
O=C(CCS(=O)(=O)c1ccccc1)Nc1ccc(S(=O)(=O)Nc2nccs2)cc1,nt,2.2,nt,4.9,42.9*
C[C@@H]1CN([C@H](C)CO)C(=O)c2cccc(NC(=O)C3CCOCC3)c2O[C@@H]1CN(C)Cc1ccc(C(=O)Nc2ccccc2N)cc1,16.2*,-4.9,13.5,nt,-0.6
O=C(Nc1ccc(Cl)cn1)C1C(c2ccccc2)C1(Cl)Cl (stereo not given),1.5,-0.3,-34.3,-3.7,43.7*
Cc1cc(C)n2nc(C(=O)Nc3ccc(N4CCOCC4)cc3)nc2n1,-2.0,59.4*,6.0,-8.5,nt
COc1ccc(S(=O)(=O)N(C)C[C@@H]2OCCCC[C@@H](C)Oc3ccc(NS(=O)(=O)c4ccc(C)cc4)cc3C(=O)N([C@@H](C)CO)C[C@@H]2C)cc1,22.6*,0.9,1.8,nt,0.4
CC(NC1CCCC1)c1ccccc1 (stereo not given),3.7,-5.2,nt,7.8,43.9*
Cc1noc(C)c1NC(=O)Nc1ccc2c(c1)CC(=O)N([C@@H](C)CO)C[C@H](C)[C@H](CN(C)S(=O)(=O)c1cn(C)cn1)O2,nt,nt,3.8,-5.3,-0.6
CC1=NN(c2ccc(C)c(C)c2)C(=O)/C1=C\C=C\c1ccc([N+](=O)[O-])o1,-1.3,4.2,59.3*,-0.2,43.3*
CNC[C@@H]1Oc2ccc(N)cc2CC(=O)N(C)C[C@@H]1C,nt,nt,nt,-11.0,nt
COc1ccc(Sc2nc(-c3ccccc3)ncc2C(=O)O)cc1,-1.4,1.4,7.6,-65.0,42.7
SMILES,SIRT5 inh,ERAP1 HTS inh,PGC1a acetyl inh,FN deposition inh,FGF22 binding
CC(C)c1ccc(/C=N/Nc2cc(N3CCOCC3)nc(N3CCOCC3)n2)cc1,nt,nt,-13.1,6.9,nt
C[C@H]1CN([C@@H](C)CO)S(=O)(=O)c2ccc(C#Cc3ccccc3F)cc2O[C@H]1CN(C)C(=O)c1ccc2c(c1)OCO2,16.8*,5.0,5.4,nt,0.1
COc1ccc(-c2cc3c(nn2)-c2ccccc2C3=O)cc1,-0.1,0.8,-1.9,-2.0,42.9*
C[C@H]1CN([C@@H](C)CO)C(=O)c2cccc(NC(=O)Nc3ccc(C(F)(F)F)cc3)c2O[C@H]1CN(C)C(=O)Nc1ccc(F)cc1,4.7,3.2,-13.5,nt,0.0
COc1ccc(S(=O)(=O)N(C)C[C@H]2Oc3ccc(NS(C)(=O)=O)cc3C(=O)N([C@@H](C)CO)C[C@H]2C)cc1,2.5,1.8,3.7,nt,0.2
Nc1ncnc2c(C3OC(CO)C(O)C3O)scc12 (stereo not given),nt,-1.6,14.0,6.9,43.3*
CCCNC(=O)Nc1ccc2c(c1)OC[C@H](C)N(C(C)=O)C[C@@H](C)[C@@H](OC)CN(C)C2=O,-0.3,-4.1,7.7,-1.7,0.0
COc1ccc(CN(C)C[C@H]2Oc3ccc(NC(=O)CCCCCC(=O)Nc4ccccc4N)cc3CC(=O)N([C@H](C)CO)C[C@H]2C)cc1,nt,0.4,2.1,nt,0.1
C[C@H](CO)N1C[C@H](C)[C@H](CN(C)C(=O)Nc2ccc(F)cc2)OCCCC[C@H](C)Oc2ccc(NC(=O)Nc3ccc(C(F)(F)F)cc3)cc2C1=O,-0.2,-5.1,7.5,nt,1.3*
C[C@@H]1CN([C@H](C)CO)C(=O)CCCn2nncc2CO[C@H]1CN(C)S(=O)(=O)c1cn(C)cn1,-3.5,-2.6,105.5*,-0.5,0.5
CCS(=O)(=O)Nc1ccc2c(c1)C(=O)N(C)[C@H]1CC[C@H](CC(=O)OC)O[C@H]1CO2,-3.0,2.3,-13.6,-2.4,0.3
C[C@H]1CN([C@@H](C)CO)C(=O)Cc2cc(N(C)C)ccc2O[C@@H]1CN(C)Cc1ccc(Oc2ccccc2)cc1,nt,-4.2,33.0,nt,-0.6
COC(=O)[C@]1(C)N[C@H](c2ccc(-c3cccc(Cl)c3)cc2)[C@@H]2C(=O)N(C)C(=O)[C@@H]21,nt,-0.5,-6.1,4.8,-0.3
COc1cccc(CSc2nnc(C(F)(F)F)n2Cc2ccc(F)cc2)c1,-2.7,1.8,nt,nt,-0.2
CCN(Cc1ccccc1)S(=O)(=O)CCNC(=O)c1ccccc1,-1.9,0.9,13.1,1.4,nt
C[C@@H]1CN([C@@H](C)CO)C(=O)Cc2cc(NC(=O)CCCCCC(=O)Nc3ccccc3N)ccc2O[C@@H]1CN(C)Cc1ccc(Oc2ccccc2)cc1,26.0*,0.1,-0.3,nt,0.2
COc1ccccc1C#Cc1cnc2c(c1)C(=O)N([C@@H](C)CO)C[C@H](C)[C@@H](CN(C)C)O2,30.6*,1.0,2.1,2.9,0.1
O=C(Nc1cccc(C(=O)NC2CCCC2)c1)c1ccccc1,-1.2,0.4,nt,10.1,0.1
Oc1ccccc1N=Cc1c(O)ccc2ccccc12,23.1*,0.1,-25.2,-3.0,-0.1
